Results: ChEMBL document CHEMBL1144948, “Design and synthesis of 1,5-diarylbenzimidazoles as inhibitors of the VEGF-receptor KDR” (Bioorg Med Chem Lett, 2003)
Converted amounts (≈) assume the structure as drawn.

Legend:
HUVEC = assay: Inhibition of HUVEC cell proliferation; conditions: Homo sapiens
[1] = Solubility at pH 7.4; assay type: physicochemical; conditions: buffer
How it was run: (§1)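 Saturated compound solution in pH-adjusted buffer is filtered. Concentration comes from the HPLC peak area compared against standard methanolic solutions.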

Homo sapiens = species on record: Homo sapiens; assay: Compound tested for ability to bind to human plasma protein; assay type: cell-free
How it was run: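 Human plasma binding: buffer solutions of test compound equilibrated with human plasma, free and bound drug separated by ultrafiltration, free compound concentration measured by HPLC; reported as percent bound.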

[2] = Partition coefficient (logP); assay type: physicochemical; conditions: octanol/water
How it was run: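 Shake-flask partition: a methanolic sample aliquot added to equal volumes of 1-octanol and pH 7.4 buffer, equilibrated 8 h, then compound concentration measured in each phase.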

[3] = Solubility at pH 5.2; assay type: physicochemical; conditions: buffer; how it was run: as §1
[4] = Oral bioavailability (F%) of compound was determined as average of four rats at each dose of 5 mg/kg intravenous and 20 mg/kg peroral administration; assay type: ADME, organism-based; conditions: rat, in vivo
How it was run: (§2)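 Rats, four per route and values averaged; 5 mpk iv given as a solution in DMSO, 20 mpk po as a suspension in 0.5% methocel.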

[5] = CL (clearance) of compound was determined after intravenous administration in average of two dogs at a dose of 1 mg/kg; assay type: ADME, organism-based, Canis lupus familiaris; design: dose 1 mg/kg, route intravenous; conditions: dog, in vivo
How it was run: (§3)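 Dogs (n=2, averaged) received 1 mpk iv as a solution in DMSO.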

[6] = Half life period as average of four rats at each dose of 5 mg/kg intravenous and 20 mg/kg peroral administration; assay type: ADME, organism-based; conditions: rat, in vivo; how it was run: as §2
[7] = Volume distribution of compound was determined as average of four rats at each dose of 5 mg/kg intravenous and 20 mg/kg peroral administration; assay type: ADME, organism-based; conditions: rat, in vivo, read-out: Vdss; how it was run: as §2
[8] = Solubility atpH 5.2; assay type: physicochemical; conditions: pH 5.2; how it was run: as §1
[9] = CL (clearance) of compound was determined as average of four rats at each dose of 5 mg/kg intravenous and 20 mg/kg peroral administration; assay type: ADME, organism-based; conditions: rat, in vivo; how it was run: as §2
[10] = Volume distribution (Vdss) of compound was determined after intravenous administration in average of two dogs at a dose of 1 mg/kg; assay type: ADME, organism-based, Canis lupus familiaris; design: dose 1 mg/kg, route intravenous; conditions: dog, in vivo, read-out: Vdss; how it was run: as §3
[11] = Half life period (t1/2) of compound was determined after intravenous administration in average of two dogs at a dose of 1 mg/kg; assay type: ADME, organism-based, Canis lupus familiaris; design: dose 1 mg/kg, route intravenous; conditions: dog, in vivo; how it was run: as §3
[12] = Volume distribution of compound was determined as average of four rats at each dose of 5 mg/kg intravenous and 16 mg/kg peroral administration; assay type: ADME, organism-based; conditions: rat, in vivo, read-out: Vdss
How it was run: (§4)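 Rats (n=4 per route, averaged) dosed 5 mpk iv as a DMSO solution and 16 mpk po as a suspension in 0.5% methocel.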

[13] = CL (clearance) of compound was determined as average of four rats at each dose of 5 mg/kg intravenous and 16 mg/kg peroral administration; assay type: ADME, organism-based; conditions: rat, in vivo; how it was run: as §4
[14] = Oral bioavailability (F%) of compound was determined as average of four rats at each dose of 5 mg/kg intravenous and 16 mg/kg peroral administration; assay type: ADME, organism-based; conditions: rat, in vivo; how it was run: as §4
[15] = Half life period as average of four rats at each dose of 5 mg/kg intravenous and 16 mg/kg peroral administration; assay type: ADME, organism-based; conditions: rat, in vivo; how it was run: as §4

solubility [1] | Binding (Homo sapiens) | logP [2] | SMILES | IC50 (HUVEC) | other results
 |  |  | COc1ccc(-c2ccc3c(c2)ncn3-c2ccccc2)cc1 | > 1000 nM | 
> 1000 µg/mL | 85% |  | O=c1ccc(-c2ccc3c(c2)ncn3-c2ccccc2)cn1CCN1CCCCC1 |  | 
21 µg/mL (≈ 0.0527 mM) | 97.4% | 3.55 | c1ccc(-n2cnc3cc(-c4ccc(OCCN5CCCCC5)cc4)cnc32)cc1 | 48 nM | solubility [3]: 6460 µg/mL (≈ 16.2 mM)
8400 µg/mL (≈ 20.4 mM) | 80.7% | 2.25 | O=c1cc(-c2ccc3c(c2)ncn3-c2ccccc2)ccn1CCCN1CCCCC1 | 37 nM | bioavailability [4]: 73%; clearance [5]: 8.9 mL/min/kg; half-life [6]: 2.9 h; Vd [7]: 3.9 L/kg; solubility [8]: 33900 µg/mL (≈ 82.2 mM); clearance [9]: 17.3 mL/min/kg; Vd [10]: 7.9 L/kg; half-life [11]: 10.4 h
 |  |  | O=c1ccc(-c2ccc3c(c2)ncn3-c2ccccc2)cn1CCCN1CCCCC1 | 152 nM | 
 |  |  | c1ccc(-n2cnc3cc(-c4ccc(OCCN5CCCCC5)nc4)ccc32)cc1 | 122 nM | 
 |  |  | O=c1nc(-c2ccc3c(c2)ncn3-c2ccccc2)ccn1CCCN1CCCCC1 | 164 nM | 
< 0.01 µg/mL | 99.4% | 4.29 | c1ccc(-n2cnc3cc(-c4ccc(OCCN5CCCCC5)cc4)ccc32)cc1 | 87 nM | Vd [12]: 1.9 L/kg; clearance [13]: 14.4 mL/min/kg; clearance [5]: 4.6 mL/min/kg; bioavailability [14]: 76%; Vd [10]: 3.1 L/kg; half-life [11]: 5.2 h; half-life [15]: 6.1 h; solubility [3]: 120 µg/mL (≈ 0.302 mM)
 |  |  | c1ccc(-n2cnc3cc(-c4ccc(NCCN5CCOCC5)nc4)ccc32)cc1 | 213 nM | 
